Measurements reported in ChEMBL document CHEMBL1687888, “Synthesis, hypoxia-selective cytotoxicity of new 3-amino-1,2,4-benzotriazine-1,4-dioxide derivatives” (Eur J Med Chem, 2011).
The source made the active and inactive calls. The rule behind the calls is not given here.

Assays:
[1] = system: PC-3; experiment: Cytotoxicity against human PC3 cells for 72 hrs under normoxic condition by MTT assay; assay type: functional, cell-based; settings: PC-3, 72 h
Summary of the method: (§1)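 RPMI-1640 with heat-inactivated 10% FBS plus penicillin/streptomycin; hypoxia 3% O2, 5% CO2 or normoxia 20% O2, 5% CO2, 37 °C. Compounds dissolved in DMSO at 10.0 mg/mL (stock), then diluted; cells seeded 5×10³ per well. Viability read by MTT kit; IC50 taken as concentration giving 50% absorbance inhibition versus control cells.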

[2] = system: K562; experiment: Cytotoxicity against human K562 cells for 72 hrs under hypoxic condition by MTT assay; assay type: functional, cell-based; settings: K562, 72 h; summary of the method: as §1
[3] = system: KB; experiment: Cytotoxicity against human KB cells for 72 hrs under hypoxic condition by MTT assay; assay type: functional, cell-based; summary of the method: as §1
[4] = system: KB; experiment: Cytotoxicity against human KB cells for 72 hrs under normoxic condition by MTT assay; assay type: functional, cell-based; summary of the method: as §1
[5] = system: SMMC-7721; experiment: Cytotoxicity against human SMMC7721 cells for 72 hrs under normoxic condition by MTT assay; assay type: functional, cell-based; settings: SMMC-7721, 72 h; summary of the method: as §1
[6] = system: A549; experiment: Cytotoxicity against human A549 cells for 72 hrs under normoxic condition by MTT assay; assay type: functional, cell-based; settings: A549, 72 h; summary of the method: as §1
[7] = system: A549; experiment: Cytotoxicity against human A549 cells for 72 hrs under hypoxic condition by MTT assay; assay type: functional, cell-based; settings: A549, 72 h; summary of the method: as §1
[8] = system: SMMC-7721; experiment: Cytotoxicity against human SMMC7721 cells for 72 hrs under hypoxic condition by MTT assay; assay type: functional, cell-based; settings: SMMC-7721, 72 h; summary of the method: as §1
[9] = system: PC-3; experiment: Cytotoxicity against human PC3 cells for 72 hrs under hypoxic condition by MTT assay; assay type: functional, cell-based; settings: PC-3, 72 h; summary of the method: as §1
[10] = system: K562; experiment: Cytotoxicity against human K562 cells for 72 hrs under normoxic condition by MTT assay; assay type: functional, cell-based; settings: K562, 72 h; summary of the method: as §1
[11] = system: K562; experiment: Induction of apoptosis in human K562 cells under normoxic condition assessed as DNA fragmentation at 10 uM for 48 hrs using propidium iodide by flow cytometry; assay type: functional, cell-based
Summary of the method: (§2)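 K562 held under hypoxia (3% O2, 5% CO2) or normoxia (20% O2, 5% CO2) at 37 °C, treated 48 h. Cells washed in PBS, fixed in 75% ethanol at −20 °C overnight, RNase-treated 30 min at 37 °C, PI-stained 30 min at room temperature in the dark. DNA content and apoptotic fraction read by flow cytometry.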

[12] = system: K562; experiment: Induction of apoptosis in human K562 cells under normoxic condition assessed as accumulation at Sub-G1 phase at 10 uM for 48 hrs using propidium iodide by flow cytometry (reference value: 5.27%); assay type: functional
[13] = system: K562; experiment: Induction of apoptosis in human K562 cells under hypoxic condition assessed as decrease in XIAP level at 10 uM for 48 hrs by Western blotting
[14] = system: K562; experiment: Induction of apoptosis in human K562 cells under hypoxic condition assessed as caspase-3 cleavage at 10 uM for 48 hrs by Western blotting; assay type: functional, cell-based
Summary of the method: (§3)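 K562 treated 48 h under hypoxia (3% O2) or normoxia (20% O2), 5% CO2, 37 °C. Lysis buffer: 150 mM NaCl, 50 mM Tris-HCl pH 8.0, 2 mM EGTA, 2 mM EDTA, 25 mM NaF, 25 mM β-glycerophosphate, 0.2% Triton X-100, 0.3% NP-40, 0.1 mM PMSF. Extracts immunoblotted for procaspase-3, cleaved caspase-3, PARP and XIAP.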

[15] = system: K562; experiment: Induction of apoptosis in human K562 cells under hypoxic condition assessed as decrease in procaspase-3 level at 10 uM for 48 hrs by Western blotting
[16] = system: K562; experiment: Induction of apoptosis in human K562 cells under hypoxic condition assessed as decrease in XIAP level at 10 uM for 48 hrs by Western blotting; assay type: functional, cell-based; summary of the method: as §3
[17] = system: K562; experiment: Induction of apoptosis in human K562 cells under hypoxic condition assessed as accumulation at Sub-G1 phase at 10 uM for 48 hrs using propidium iodide by flow cytometry (reference value: 13.03%); assay type: functional
[18] = system: K562; experiment: Induction of apoptosis in human K562 cells under hypoxic condition assessed as decrease in PARP level at 10 uM for 48 hrs by Western blotting; assay type: functional, cell-based; summary of the method: as §3
[19] = system: K562; experiment: Induction of apoptosis in human K562 cells under hypoxic condition assessed as decrease in procaspase-3 level at 10 uM for 48 hrs by Western blotting; assay type: functional, cell-based; summary of the method: as §3
[20] = system: K562; experiment: Induction of apoptosis in human K562 cells under hypoxic condition assessed as decrease in PARP level at 10 uM for 48 hrs by Western blotting
[21] = system: K562; experiment: Induction of apoptosis in human K562 cells under hypoxic condition assessed as DNA fragmentation at 10 uM for 48 hrs using propidium iodide by flow cytometry; assay type: functional, cell-based; summary of the method: as §2

## COc1ccc2c(c1)[n+]([O-])nc(NCOCc1ccccc1)[n+]2[O-]
[1]
  IC50: 8.58 µM
[2]
  IC50: 0.24 µM
[3]
  IC50: 18.1 µM
[4]
  IC50: 2.4 µM
[5]
  IC50: 21.4 µM
[6]
  IC50: 2.5 µM
[7]
  IC50: 4.47 µM
[8]
  IC50: 1.19 µM
[9]
  IC50: 88.5 µM
[10]
  IC50: 27.5 µM

## [O-][n+]1nc(NCOCc2ccccc2)[n+]([O-])c2ccccc21
[1]
  IC50: 13.4 µM
[2]
  IC50: 4.69 µM
[3]
  IC50: 12.3 µM
[4]
  IC50: 5.72 µM
[5]
  IC50: 20.1 µM
[6]
  IC50: 10.8 µM
[7]
  IC50: 4.14 µM
[8]
  IC50: 4.79 µM
[9]
  IC50: 11.9 µM
[10]
  IC50: 16.1 µM

## CC(C)CCOCNc1n[n+]([O-])c2ccccc2[n+]1[O-]
[1]
  IC50: 11.1 µM
[2]
  IC50: 5.85 µM
[3]
  IC50: 5.21 µM
[4]
  IC50: 3.04 µM
[5]
  IC50: 15.9 µM
[6]
  IC50: 7.27 µM
[7]
  IC50: 2.11 µM
[8]
  IC50: 2.86 µM
[9]
  IC50: 7.52 µM
[10]
  IC50: 13.1 µM

## COc1ccc2c(c1)[n+]([O-])nc(NCOC(C)c1ccccc1)[n+]2[O-] (stereo unspecified)
[1]
  IC50: 4.14 µM
[2]
  IC50: 0.25 µM
[3]
  IC50: 12.4 µM
[4]
  IC50: 0.22 µM
[5]
  IC50: 8.04 µM
[6]
  IC50: 3.13 µM
[7]
  IC50: 0.22 µM
[8]
  IC50: 0.74 µM
[9]
  IC50: > 100 µM
[10]
  IC50: 6.69 µM

## CCOCNc1n[n+]([O-])c2ccccc2[n+]1[O-]
[1]
  IC50: 15.9 µM
[2]
  IC50: 4.99 µM
[3]
  IC50: 22.5 µM
[4]
  IC50: 2.8 µM
[5]
  IC50: 27.1 µM
[11]
  Activity: Active
[12]
  Activity: 14.13%
[13]
  Activity: Active
[6]
  IC50: 10.5 µM
[14]
  Activity: Active
[15]
  Activity: Active
[7]
  IC50: 4.09 µM
[16]
  Activity: Active
[8]
  IC50: 4.23 µM
[9]
  IC50: 7.4 µM
[17]
  Activity: 33.07%
[18]
  Activity: Active
[19]
  Activity: Active
[20]
  Activity: Active
[10]
  IC50: 15.4 µM
[21]
  Activity: Active

## CCCCCOCNc1n[n+]([O-])c2cc(OC)ccc2[n+]1[O-]
[1]
  IC50: 3.63 µM
[2]
  IC50: 0.45 µM
[3]
  IC50: 16.9 µM
[4]
  IC50: 2.81 µM
[5]
  IC50: 12.9 µM
[6]
  IC50: 5.04 µM
[7]
  IC50: 2.51 µM
[8]
  IC50: 0.55 µM
[9]
  IC50: 30.9 µM
[10]
  IC50: 7.11 µM

## [O-][n+]1nc(NCOC2CCCCC2)[n+]([O-])c2ccccc21
[1]
  IC50: 3.25 µM
[2]
  IC50: 4.88 µM
[3]
  IC50: 22.1 µM
[4]
  IC50: 4.39 µM
[5]
  IC50: 28.2 µM
[6]
  IC50: 5.18 µM
[7]
  IC50: 1.2 µM
[8]
  IC50: 4.17 µM
[9]
  IC50: 6.67 µM
[10]
  IC50: 10.8 µM

## O=[N+]([O-])c1cccc(COCNc2n[n+]([O-])c3ccccc3[n+]2[O-])c1
[1]
  IC50: 3.07 µM
[2]
  IC50: 0.65 µM
[3]
  IC50: 16.6 µM
[4]
  IC50: 0.58 µM
[5]
  IC50: 8.54 µM
[6]
  IC50: 2.89 µM
[7]
  IC50: 3.44 µM
[8]
  IC50: 0.52 µM
[9]
  IC50: > 100 µM
[10]
  IC50: 5.65 µM

## CCCCCCCOCNc1n[n+]([O-])c2ccccc2[n+]1[O-]
[1]
  IC50: 1.21 µM
[2]
  IC50: 6.17 µM
[3]
  IC50: 14 µM
[4]
  IC50: 2.52 µM
[5]
  IC50: 7.03 µM
[6]
  IC50: 2.61 µM
[7]
  IC50: 3.49 µM
[8]
  IC50: 3.09 µM
[9]
  IC50: 0.39 µM
[10]
  IC50: 2.97 µM
